ChEMBL document CHEMBL1138062 (J Med Chem, 2006)
pIC50, pKi: −log10 of the molar value. Active and inactive are the calls of the source. No cut-off for these calls is given here.

Legend:
[1] = target: GABA-A receptor; anion channel; experiment: Displacement of [3H]muscimol from GABAA receptor in rat brain synaptic membranes; assay type: cell membranes, Membrane
Method in brief: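 Rat brain membrane preparations used for receptor binding. IC50 and Ki treated as log-normally distributed; mean and SEM calculated on the log scale, with the range given as the antilog of log mean ± SEM.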

[2] = target: Sodium- and chloride-dependent GABA transporter 1 (Mus musculus) (UniProt P31648); experiment: Inhibition of [3H]GABA uptake at mouse GABA transporter1 expressed in HEK293 cells at 1 mM; assay type: cell-based
[3] = target: T1, GABA transporter 4 (Mus musculus) (UniProt P31650); experiment: Inhibition of [3H]GABA uptake at mouse GABA transporter4 expressed in HEK293 cells at 1 mM; assay type: cell-based
T1 sequence (whole entry): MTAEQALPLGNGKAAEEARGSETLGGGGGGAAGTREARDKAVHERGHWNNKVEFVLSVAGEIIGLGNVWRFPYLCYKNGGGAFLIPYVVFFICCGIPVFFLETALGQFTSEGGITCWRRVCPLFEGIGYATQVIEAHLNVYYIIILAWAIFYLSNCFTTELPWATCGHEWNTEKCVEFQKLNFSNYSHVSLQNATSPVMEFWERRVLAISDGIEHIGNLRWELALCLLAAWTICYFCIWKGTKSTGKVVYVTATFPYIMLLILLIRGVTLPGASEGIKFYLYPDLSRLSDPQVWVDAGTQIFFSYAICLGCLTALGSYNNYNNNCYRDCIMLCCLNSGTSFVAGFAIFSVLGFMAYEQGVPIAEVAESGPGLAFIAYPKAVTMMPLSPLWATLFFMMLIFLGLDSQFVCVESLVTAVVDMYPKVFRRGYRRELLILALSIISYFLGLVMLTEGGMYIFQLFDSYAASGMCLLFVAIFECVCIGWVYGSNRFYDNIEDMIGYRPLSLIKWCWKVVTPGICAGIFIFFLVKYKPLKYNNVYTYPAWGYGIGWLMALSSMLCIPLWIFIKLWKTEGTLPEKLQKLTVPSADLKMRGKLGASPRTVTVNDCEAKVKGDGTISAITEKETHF

[4] = Agonist activity at GABAA receptor in mouse cerebral cortical neurons assessed as induction of peak current at 3 mM relative to GABA by whole cell patch clamp method; assay type: functional
Method in brief: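 Peak currents evoked by 3 mM test agent compared with a close to maximal GABA response (600 µM). Specificity was checked by pretreating cells with gabazine (100 µM) for 15 s, then co-applying gabazine (100 µM) with agonist (3 mM). Values are mean ± SE, N = 3–7.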

Mus musculus = species on record: Mus musculus; experiment: Inhibition of isoguvacine-induced current in mouse cerebral cortical neurons expressing GABAA receptor by whole cell patch clamp method; assay type: functional
Method in brief: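 Test agent applied at a range of concentrations against isoguvacine-evoked currents. Currents normalized to the current induced by 20 µM isoguvacine. Mean ± SE from nine neurons. IC50 estimated by linear regression.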

[5] = target: T2, GABA transporter 2 (Mus musculus) (UniProt P31651); experiment: Inhibition of [3H]GABA uptake at mouse GABA transporter2 expressed in HEK293 cells at 1 mM; assay type: cell-based
T2 sequence (whole entry): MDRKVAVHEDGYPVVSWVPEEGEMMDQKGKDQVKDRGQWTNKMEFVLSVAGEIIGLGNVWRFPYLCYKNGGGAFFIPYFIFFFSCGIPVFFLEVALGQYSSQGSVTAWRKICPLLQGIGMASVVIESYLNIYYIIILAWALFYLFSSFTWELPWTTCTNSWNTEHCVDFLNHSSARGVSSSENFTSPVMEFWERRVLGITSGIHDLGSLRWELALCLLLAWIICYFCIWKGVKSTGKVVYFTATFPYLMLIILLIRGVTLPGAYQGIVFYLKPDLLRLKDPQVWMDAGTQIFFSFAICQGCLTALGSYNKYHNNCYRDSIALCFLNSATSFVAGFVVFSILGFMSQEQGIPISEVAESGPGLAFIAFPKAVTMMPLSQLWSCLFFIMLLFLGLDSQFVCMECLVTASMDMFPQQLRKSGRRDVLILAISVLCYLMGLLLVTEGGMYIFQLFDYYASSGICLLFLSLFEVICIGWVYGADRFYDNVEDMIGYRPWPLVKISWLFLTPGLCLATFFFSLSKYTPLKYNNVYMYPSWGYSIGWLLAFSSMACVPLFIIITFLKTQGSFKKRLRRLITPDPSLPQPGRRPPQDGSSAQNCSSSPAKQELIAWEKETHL

[6] = target: T3, GABA transporter 3 (Mus musculus) (UniProt P31649); experiment: Inhibition of [3H]GABA uptake at mouse GABA transporter3 expressed in HEK293 cells at 1 mM; assay type: cell-based
T3 sequence (whole entry): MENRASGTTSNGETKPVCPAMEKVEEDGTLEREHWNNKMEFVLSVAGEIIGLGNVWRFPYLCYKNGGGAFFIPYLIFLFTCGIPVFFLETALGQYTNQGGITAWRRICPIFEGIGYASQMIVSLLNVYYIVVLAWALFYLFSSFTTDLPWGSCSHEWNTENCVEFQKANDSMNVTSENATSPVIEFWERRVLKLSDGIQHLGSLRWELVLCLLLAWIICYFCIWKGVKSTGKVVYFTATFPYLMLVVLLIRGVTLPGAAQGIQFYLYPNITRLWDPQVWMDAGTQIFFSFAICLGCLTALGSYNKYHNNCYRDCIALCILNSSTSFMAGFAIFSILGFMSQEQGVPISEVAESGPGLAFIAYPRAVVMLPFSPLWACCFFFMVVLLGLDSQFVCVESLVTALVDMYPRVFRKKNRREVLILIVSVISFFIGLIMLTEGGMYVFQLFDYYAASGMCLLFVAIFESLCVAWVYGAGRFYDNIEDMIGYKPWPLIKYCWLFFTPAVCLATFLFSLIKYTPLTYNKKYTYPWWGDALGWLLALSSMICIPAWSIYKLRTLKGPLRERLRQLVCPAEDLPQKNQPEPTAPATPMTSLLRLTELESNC

GABA-B receptor (rat) = experiment: Inhibition of [3H]GABA binding in GABAB receptor in rat brain synaptic membranes

pIC50 [1] | inhibition [2] | inhibition [3] | inhibition [5] | inhibition [6] | pIC50 (GABA-B receptor (rat)) | SMILES | Activity [4] | inhibition (Mus musculus) | pKi [1]
< 4.00 | inactive | inactive | inactive | inactive | < 4.00 | NCCCCc1nonc1O | 0.8% | Dose-dependent effect | 
 | inactive | inactive | inactive | inactive | 4.60 | NCCCc1nonc1O | 14% | Dose-dependent effect | 4.57

SMILES | pIC50 [1] | inhibition [2] | inhibition [3] | inhibition [5] | inhibition [6] | pIC50 (GABA-B receptor (rat)) | Activity [4] | inhibition (Mus musculus) | pKi [1]
NCCc1nonc1O |  | inactive | inactive | inactive | inactive | 5.70 | 40% | Dose-dependent effect | 4.89
